Screening results: PubChem BioAssay, several laboratories
NR2E3 ag-1 – NR2E3 (human) agonism. hit rate 0.12% among 320,000. inhibition of corepressor binding, % at 4.78 µM. GST-NR2E3/biotin-RetCOR TR-FRET, 1536-well. AID 2300;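 active = percent inhibition above the cutoff of mean plus 3 SD of all tested compounds, set per screening campaign, cut at about 20% in these data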
Target sequence (Q9Y5X4 whole entry, looked up): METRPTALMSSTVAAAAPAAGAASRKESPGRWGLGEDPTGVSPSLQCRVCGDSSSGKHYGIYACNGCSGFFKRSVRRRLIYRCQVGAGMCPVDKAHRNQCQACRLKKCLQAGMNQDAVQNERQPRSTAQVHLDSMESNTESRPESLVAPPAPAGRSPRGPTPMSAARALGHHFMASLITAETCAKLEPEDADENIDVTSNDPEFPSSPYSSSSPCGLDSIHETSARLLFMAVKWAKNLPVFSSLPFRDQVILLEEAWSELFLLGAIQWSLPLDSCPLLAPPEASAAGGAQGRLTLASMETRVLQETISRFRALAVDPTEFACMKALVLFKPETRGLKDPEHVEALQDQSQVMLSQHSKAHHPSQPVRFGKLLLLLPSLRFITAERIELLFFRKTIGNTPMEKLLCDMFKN
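Format: 1536-well format; test system: GST-NR2E3 and biotin-RetCOR proteins; read-out basis: percent inhibition of TR-FRET ratio; timing: 5 h incubation at 4 °C; detection: time-resolved FRET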
NR2E3 ag-2 – agonists of human NR2E3 nuclear receptor | CHO-S Gal4-NCOR/VP16-NR2E3 two-hybrid, luciferase | inhibition of corepressor binding, % at 3.98 µM | hit rate 0.35% among 360,000 | AID 602229;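 active = inhibition above the mean of all tested compounds plus 3 SD, cut at about 70% in these data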;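 also: higher means lower luciferase signal from less NR2E3 corepressor binding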
PG9 Ab binder – PG9 antibody binding by small molecule. hit rate 0.43% among 360,000. inhibition, % at 6.7 µM. TR-FRET gp120-PG9 antibody binding; in the data active = inhibition above about 8.5%
Rev-erbA mod – Rev-erb alpha (human) modulation; hit rate 0.79% among 370,000; activity, % at 10 µM; AID 1259318; Rev-erbα–FITC-DNA binding, fluorescence polarization, 90 min; P20393;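 active = activity above about 14%, limit read from the data; passing the limit was not always enough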
NR2E3 ag confirm – confirmation of human NR2E3 agonists; shares compounds with NR2E3 ag-2; CHO-S mammalian two-hybrid NR2E3-NCOR, luciferase luminescence; inhibition, % at 3.98 µM; hit rate 51% among 2,300;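 active = average inhibition above a cutoff equal to the mean inhibition of all tested compounds plus one SD, cut at about 70% in these data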
GAL4-VP16 luc – reduces GAL4-VP16 reporter signal in NR2E3 counterscreen; AID 624379; hit rate 29% among 2,300; shares compounds with NR2E3 ag-2; inhibition, % at 3.98 µM; CHO-S GAL4-VP16 luciferase reporter, luminescence;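 active = mean inhibition above a cutoff equal to the average over all tested compounds plus one standard deviation, cut at about 70% in these data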;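 also: luciferase from a UAS reporter driven by GAL4-VP16 transactivation; higher means less reporter light so more repression of VP16 activity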
Large screens that a line does not name were inactive (follow-up assays come after a bar, where shown). A selection: hits, their analogues and other compounds. The true share with any hit is near 1.4%.

Cc1ccc2c(c1C)-c1c(ccc(C)c1C)C(=O)C2=O	none (no result: NR2E3 ag-1) | NR2E3 ag confirm inactive | GAL4-VP16 luc inactive
COc1ccccc1C(=O)Nc1nc2ccccc2[nH]1	NR2E3 ag-2 82 | NR2E3 ag confirm 77 | GAL4-VP16 luc inactive
CCn1c2ccccc2c2cc(C=NNC(=O)c3ccoc3C)ccc21	none (no result: NR2E3 ag-1, NR2E3 ag-2, PG9 Ab binder)
CN(Cc1ccc(Cl)c(Cl)c1)C(=O)c1cccc(S(=O)(=O)N2CCN(Cc3ccccc3)CC2)c1	none | NR2E3 ag confirm inactive | GAL4-VP16 luc inactive
O=C(c1ccc(Cl)cc1)c1cnc(-c2ccccc2)s1	none (no result: NR2E3 ag-1)
Cn1c(=O)c2[nH]c(COc3ccc(C(C)(C)C)cc3)nc2n(C)c1=O	none (no result: PG9 Ab binder, Rev-erbA mod) | NR2E3 ag confirm 87 | GAL4-VP16 luc 72
CCOc1ccc(/C(O)=C2/C(=O)C(=O)N(CCN(CC)CC)C2c2cccs2)cc1 (stereo unspecified)	none
COc1ccc(N2CCN(S(=O)(=O)c3ccc4c(c3)NC(=O)C(C)S4)CC2)cc1 (stereo unspecified)	none | NR2E3 ag confirm inactive | GAL4-VP16 luc inactive
C(=NN1CCCCCC1)c1ccc2ccccc2n1	NR2E3 ag-2 95 (no result: NR2E3 ag-1) | NR2E3 ag confirm 86 | GAL4-VP16 luc inactive
CCSc1nsc(NC(=O)Nc2ccccc2F)n1	none
Cc1ccc(Cc2cnc(NC(=O)c3ccco3)s2)cc1	none
Cc1cccc(NC(=O)Nc2nc3ncccn3c2-c2ccccc2)c1	none (no result: NR2E3 ag-1, NR2E3 ag-2, PG9 Ab binder)
COc1cc(C[C@@H]2C(=O)OC[C@H]2Cc2ccc(OC)c(OC)c2)ccc1O	NR2E3 ag-2 87 | NR2E3 ag confirm 95 | GAL4-VP16 luc 81
O=S(=O)(Nc1nc(-c2ccccc2)cs1)c1cc(Cl)ccc1Cl	none | NR2E3 ag confirm inactive | GAL4-VP16 luc inactive
O=C1N(CCCO)CCC12CCC(c1ccccc1)CC2 (stereo unspecified)	none (no result: NR2E3 ag-1, NR2E3 ag-2, PG9 Ab binder)
Cc1ccc2sc(N3CCN(C(=O)c4ccc([N+](=O)[O-])o4)CC3)nc2c1C	none
CN(Cc1cccc(Cl)c1Cl)C(=O)c1cccc(S(=O)(=O)N2CCN(Cc3ccccc3)CC2)c1	none | NR2E3 ag confirm 86 | GAL4-VP16 luc inactive
CCCCn1c(=O)[nH]c(=O)c2c1nc(-c1ccc(-c3ccccc3)cc1)n2C	none
Cc1ccc(N(Cc2cc3ccccc3[nH]c2=O)S(=O)(=O)c2ccccc2)cc1	none
Cc1nc(SC(C(N)=O)c2ccccc2)c(C#N)c(C)c1C (stereo unspecified)	none
CN(C(=O)c1cccc(NC(=O)Cc2ccc(NC(=O)C3CCCN(C(=O)c4ccccc4)C3)cc2)c1)C1CC1 (stereo unspecified)	none (no result: NR2E3 ag-1, NR2E3 ag-2)
CCOC(=O)C1=CN(C)CCC1=O	none (no result: NR2E3 ag-1)
Cc1cc(C)c(CN2CCN(C(=O)Cn3cnc4c(NCc5ccccc5)ncnc43)CC2)c(C)c1	NR2E3 ag-2 83 (no result: NR2E3 ag-1) | NR2E3 ag confirm 88 | GAL4-VP16 luc inactive
O=C(OCC12CC3CC(CC(C3)C1)C2)c1ccc(NCc2cc(O)ccc2O)cc1	NR2E3 ag-2 74 (no result: NR2E3 ag-1) | NR2E3 ag confirm inactive | GAL4-VP16 luc inactive
CC[C@@H]([C@H](C)O)n1ncn(-c2ccc(N3CCN(c4ccc(OC[C@@H]5CO[C@@](Cn6cncn6)(c6ccc(F)cc6F)C5)cc4)CC3)cc2)c1=O	none (no result: NR2E3 ag-1, NR2E3 ag-2, PG9 Ab binder)
Cc1c(Cl)ccc2sc(N3CCN(C(=O)C4=COCCO4)CC3)nc12	NR2E3 ag-2 79 | NR2E3 ag confirm 90 | GAL4-VP16 luc inactive
c1ccc(Nc2ncnc3sccc23)cc1	none
CSc1nc(N)nc2c1ncn2CC(=O)N1CCN(Cc2c(C)cc(C)cc2C)CC1	NR2E3 ag-2 80 (no result: NR2E3 ag-1) | NR2E3 ag confirm inactive | GAL4-VP16 luc inactive
C=CCN1C[C@@H](COCc2ccccc2)Oc2cccc(F)c2S1(=O)=O	none (no result: NR2E3 ag-1, NR2E3 ag-2, PG9 Ab binder)
COc1cc(CN(C)c2ncnc3sccc23)ccc1OC(F)F	NR2E3 ag-2 84 | NR2E3 ag confirm 74 | GAL4-VP16 luc inactive
COc1cnc(-c2ccccn2)nc1N(C)c1ccccc1	NR2E3 ag-2 105 | NR2E3 ag confirm 94 | GAL4-VP16 luc inactive
C(=NN1CCCCCC1)c1cccc2ccccc12	none (no result: NR2E3 ag-1)
CCC1=C(CC2NCCc3ccccc32)CC2c3cc(OC)c(OC)cc3CCN2C1 (stereo unspecified)	NR2E3 ag-2 97 (no result: NR2E3 ag-1) | NR2E3 ag confirm 90 | GAL4-VP16 luc 87
CCN1/C(=C/c2ccc3cc(C)ccc3[n+]2C)Sc2ccc3sccc3c21	none (no result: NR2E3 ag-1)
Cc1ccc(NC(=O)NC2CC(=O)N(c3ccc4c(c3)OCCO4)C2)cc1C (stereo unspecified)	none | NR2E3 ag confirm inactive | GAL4-VP16 luc inactive
Cc1cc(Nc2nc3ccccc3[nH]c2=O)n(-c2ccccc2)n1	none | NR2E3 ag confirm inactive | GAL4-VP16 luc inactive
